In the library only some 0.55% were active in any assay of this set; here they are far more common.
OXTR potentiate: potentiates the human oxytocin receptor response | CHO-OTR cells, Fluo-8 calcium fluorescence, potentiator mode; 0% = oxytocin EC15, 100% = EC100 | activation, % at 3 µM | actives 0.061% (n = 320,000) | AID 2445;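 active = activation above that plate's cutoff, the mean activation of tested compounds plus 3 SD, cut at about 6.6% in these data, passing the limit was not always enough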;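 note: 100% uses oxytocin at 75 nM as the full agonist control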
Target sequence (P30559 whole entry, looked up): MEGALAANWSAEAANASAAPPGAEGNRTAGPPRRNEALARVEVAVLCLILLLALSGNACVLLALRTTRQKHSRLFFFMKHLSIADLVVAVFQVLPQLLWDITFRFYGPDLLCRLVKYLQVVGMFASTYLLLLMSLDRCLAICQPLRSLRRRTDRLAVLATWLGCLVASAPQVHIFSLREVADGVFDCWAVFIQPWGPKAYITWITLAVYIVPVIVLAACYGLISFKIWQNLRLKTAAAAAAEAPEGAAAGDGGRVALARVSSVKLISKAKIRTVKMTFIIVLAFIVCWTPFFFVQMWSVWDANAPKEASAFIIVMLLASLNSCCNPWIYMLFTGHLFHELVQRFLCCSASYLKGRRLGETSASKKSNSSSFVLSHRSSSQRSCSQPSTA
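Replication – single well per compound, singlicate · Assay system – CHO cell line stably expressing human OTR · Timing – 6 min pre-incubation, 100 s read · Measure – normalized max/min fluorescence ratio, % activation · Doses – 3.0 µM, one dose · Detection – Fluo-8 calcium dye fluorescence · Probe or stimulus – oxytocin near EC15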
TRPML3 agonist: agonists of human TRPML3 channel; Q8TDD5; HEK293 TRPML3-YFP, Fluo-8 calcium fluorescence; 100% = the carbachol control signal; activation, % at 3 µM; actives 0.29% (n = 220,000);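 active = activation above its plate's cutoff, the mean activation of the plate's test wells plus 3 SD, cut at about 12% in these data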;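 note: 0% = DMSO only wells and 100% = carbachol wells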
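system = HEK293 cells stably carrying human TRPML3-YFP | doses = one concentration, 3 µM nominal, 0.3% DMSO | timing = dye loading 1 h 37 °C then 30 min ambient, 125 s read | detection = Fluo-8 calcium dye fluorescence, ex 470-495, em 515-575 nm | benchmarks = high control carbachol 87 µM, low control DMSO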
V1R ag counter: activates human V1a receptor in oxytocin agonist counter-screen; P37288; CHO-V1R cells, Fluo-8 calcium fluorescence, agonist mode; 0% DMSO, 100% 3 nM vasopressin; activation, % at 3 µM; actives 0.25% (n = 320,000);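 active = activation above the mean activation of all tested compounds plus 3 SD, per screening run, cut at about 20% in these data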;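 note: signal is peak over basal fluorescence ratio across a 100 second FLIPR read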
OXTR agonist: agonists of human oxytocin receptor; P30559; CHO-OTR cells, Fluo-8 calcium fluorescence; normalized: DMSO 0%, oxytocin 100%; activation, % at 3 µM; actives 0.32% (n = 320,000);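 active = activation above the mean of all tested compounds plus 3 SD, cutoff set per screening run, cut at about 20% in these data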;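 note: peak over basal fluorescence ratio from a 100 s FLIPR kinetic read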
TRPN1 ag: zebrafish TRPN1 (NompC) channel agonism | AID 1424 | activation, % at 3 µM | actives 0.18% (n = 220,000) | HEK293 zebrafish TRPN1-YFP, Fluo-8 calcium fluorescence; 100% = response to 87 µM carbachol;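 active = activation above its plate's cutoff, the mean activation of test wells on that plate plus 3 SD, cut at about 19% in these data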;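 note: 0% = DMSO alone and 100% = 87 µM carbachol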
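Material – zebrafish TRPN1-YFP in HEK293 cells · Doses – 3 µM single point · Schedule – dye 1 h 37 °C plus 30 min RT · Signal – Fluo-8 calcium fluorescence, excitation 470-495 nm, emission 515-575 nm · Read-out – % activation versus carbachol response · Control set – carbachol high, DMSO low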
Starred values were filed as active, the others as inactive; nt = no result given.

SMILES | OXTR potentiate | TRPML3 agonist | V1R ag counter | OXTR agonist | TRPN1 ag
C=CCN1C(=O)c2cccc3c(N4CCCCC4)ccc(c23)C1=O | -5.6 | 3.9 | 10.3 | 8.9 | 9.5
O=[N+]([O-])c1ccc(C2=NN(c3ccccc3)C(c3ccco3)C2)cc1 (configuration not stated) | nt | 12.0* | nt | nt | 24.1*
N#C/C(=N\Nc1ccc(Cl)c(Cl)c1)C(=O)C1CC1 | -22.0 | 8.0 | 9.9 | 11.9 | 19.6*
CCOc1ccccc1N(CC(=O)N1CCOCC1)S(=O)(=O)c1ccccc1 | 0.1 | 182.0* | 0.7 | -0.3 | 6.2
COc1ccc2cc(C(=O)N/N=C/c3sc4ccccc4c3O)ccc2c1 | -12.9 | 8.8 | 34.8* | 36.4* | 13.9
COc1cc2[nH]c(=O)n(C3CCCCC3)c(=O)c2cc1OC | -5.9 | 1.0 | -1.0 | -0.5 | -0.4
CN1CCC(Oc2ccc(Sc3ccccc3)cc2)CC1 | -8.9 | 2.5 | 11.4 | 22.4* | 4.9
CCCCCCCCCCCCCCCC[n+]1cccc(C(=O)N(CC)CC)c1 | -18.6 | 0.5 | 23.5* | 37.4* | 3.1
Cc1cccc(N2C(=O)c3cccc4c(N(C)CCO)ccc(c34)C2=O)c1 | -12.6 | 30.3* | 37.8* | 52.5* | 38.6*
CCOC(=O)Cc1csc(NC(=O)C(C)c2ccc([N+](=O)[O-])cc2)n1 (configuration not stated) | -20.6 | 15.6* | 25.9* | 26.7* | 21.6*
COc1cccc(C(=O)N2C(C(=O)O)CSC2c2ccccc2Cl)c1 (configuration not stated) | -3.3 | 1.1 | 0.5 | 1.8 | 1.1
CCCCc1cc(O)c(CCCC)c(O)c1 | -25.1 | 36.5* | 80.6* | 86.1* | 51.8*
CC(C)(C)C(=O)Nc1scc(-c2ccc(-c3ccccc3)cc2)c1C(=O)O | -22.9 | nt | 38.9* | 25.6* | nt
CC(=O)Nc1cc(NC(C)=O)cc(C(=O)OCC(=O)Nc2ccc(S(=O)(=O)NC3=NCCCCC3)cc2)c1 | -4.2 | nt | 2.3 | -0.4 | nt
CCCCNC(=S)Nc1ccc([N+](=O)[O-])cc1 | -15.7 | 10.7 | 8.0 | 10.3 | 21.5*
Cc1ccc(-c2c(C(=O)N/N=C/c3ccsc3)nnn2-c2nonc2N)cc1 | -20.4 | nt | 35.8* | 39.4* | nt
COc1cc(/C=C2/SC(=S)N(Cc3ccccc3)C2=O)ccc1O | -4.8 | nt | 36.3* | 27.6* | nt
COc1ccc([C@H]2CC(=O)C=C(c3ccc4ncccc4c3)C2)cc1OC | 2.0 | nt | 2.1 | 2.1 | nt
O=C(Nc1cccc(Cl)c1)Nc1cccc(Cl)c1 | -22.1 | 4.8 | 9.3 | 14.4 | 10.4
COc1ccc(S(=O)(=O)N2CCCC2CNC(=O)C(=O)Nc2ccc(F)cc2)cc1 (configuration not stated) | 1.3 | nt | 0.0 | -0.1 | nt
CCCCn1c(N)c(N(CC(C)C)C(=O)CC2OC(=O)c3ccccc32)c(=O)[nH]c1=O (configuration not stated) | -5.0 | nt | -0.8 | 0.0 | nt
Cc1ccc(NC(=S)NNc2ncc(C(F)(F)F)cc2Cl)c(C)c1 | -15.5 | 0.4 | 4.2 | 9.2 | 0.3
CC(C(=O)NC1CCCCC1)N(Cc1ccccc1)C(=O)c1snc(C(N)=O)c1N (configuration not stated) | -3.5 | nt | 0.4 | 0.3 | nt
COc1ccc(C(=O)NNC(=S)NC(=O)C(C)(C)C)cc1 | -12.4 | 16.6* | 81.2* | 77.8* | 40.7*
O=P(CCCCCCCCCP(=O)(c1ccccc1)c1ccccc1)(c1ccccc1)c1ccccc1 | -21.5 | -1.0 | 23.7* | 20.0* | -1.9
CCC(=O)OCC(=O)c1c(N)n(Cc2ccccc2)c(=O)n(C)c1=O | -4.3 | 1.2 | 0.8 | -0.1 | 1.2
COC(CNC(=O)c1ccc2c3c(onc13)-c1ccccc1C2=O)OC | -2.7 | 18.1* | 8.2 | 19.6 | 26.9*
COc1ccc(OC)c(/C=C2\NC(=O)NC2=O)c1 | 6.4 | nt | 0.4 | 0.4 | nt
CC1(c2ccc(Cl)cc2)NC(=O)N(CC(=O)N2CCc3ccccc32)C1=O (configuration not stated) | -13.4 | nt | 27.9* | 40.1* | nt
O=C1/C(=C\c2cc([N+](=O)[O-])ccc2O)SC(=S)N1Cc1ccc(Cl)cc1 | -25.2 | nt | 66.9* | 96.2* | nt

Screens (PubChem BioAssay)
